Screens as filed in PubChem BioAssay.
Compounds with a hit are over-represented: about 2.7% of the library has one in this group of screens.
Yeast growth inh: chemicals that inhibit yeast BB579 growth in restrictive medium (lifespan-shortening candidates); S. cerevisiae BB579 growth, OD615, 48 h; inhibition, % at 10 µM; actives 0.51% (n = 140,000); AID 804;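 active means inhibition above a set limit, 3 SD over the mean compound inhibition, cut at about 44% in these data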
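Material: Saccharomyces cerevisiae DeaD strain BB579, replicative lifespan model yeast; buffer or medium: CSMM-D restrictive synthetic medium containing dextrose (glucose); compound: 10 µM single dose, DMSO 0.25%; timing: 48 h compound exposure at 30 °C after 4 h preincubation; signal: turbidity as optical density at 615 nm; benchmarks: positive control amphotericin B 10 µg/mL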
RAM network inh: yeast RAM network inhibition; AID 868; inhibition, % at 50 µM; S. cerevisiae dse1pr::URA3 reporter, 5-FOA growth OD615, 2 d; analog-sensitive cbk1-as2 kinase mutant strain; actives 1.8% (n = 190,000);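 active means inhibition above a set limit, 3 SD over mean compound inhibition, cut at about 8.4% in these data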;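 further: 0% = DMSO-only wells with no growth and 100% = 10 µM 1-NA-PP1 full growth; inhibition rescues growth on 5-FOA so higher OD means more RAM inhibition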
Yeast life ext: extends the lifespan of yeast; S. cerevisiae growth with nicotinamide, OD615; deaD strain in restrictive glucose medium; inhibition of the nicotinamide effect, % at 10 µM; actives 0.68% (n = 130,000);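 active means inhibition above a set limit, placed 3 SD over the median of all compounds, cut at about 26% in these data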;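 further: 0% = nicotinamide-treated wells and 100% = cells grown without nicotinamide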
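Buffer or medium: CSMM-D glucose medium, restrictive; test system: modified budding yeast, DeaD strain; compound: single dose 10 µM compound, 0.25% DMSO; schedule: culture preincubation 4 h, compound exposure 48 h, both 30 °C; detection: optical density (absorbance) at 615 nm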
SDO1 yeast rescue: sdo1-depleted yeast growth rescue; S. cerevisiae sdo1-depleted JHY4D growth rescue, OD600 30 h; stronger effect = higher value; pdr5 snq2 efflux-pump mutant strain; z-score at 10 µM; AID 817; actives 0.21% (n = 140,000);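 active means z-score above 3 at both the 24 hr and the 30 hr optical density reads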;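 further: z-score against mean and SD of all compound wells on the same plate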
* marks the source's active call; other numbers are inactive results; [ ] = dose if it differs, or a comment.

How did CC(C)CC(COCc1ccc(Cl)cc1)N1CCN(C(=O)c2ccc(Cl)cc2Cl)CCC1=O (stereo not drawn) do in these assays?
Yeast growth inh: -17.1; RAM network inh: 9.4*; Yeast life ext: 7.7; SDO1 yeast rescue: -0.64

Results for CN1CCN(/N=C/c2cccc(Cl)c2Cl)CC1 ?
Yeast growth inh: -39.7; RAM network inh: 1.4; Yeast life ext: 30.5*; SDO1 yeast rescue: 0.52

How did COc1ccc(C(C#N)N2CCC(c3ccccc3)=N2)cc1OC (stereo not drawn) do in these assays?
RAM network inh: 2.5

Results for CCOC(=O)c1c(NC(=O)CSc2ncccn2)sc2c1CCN(Cc1ccccc1)C2 ?
Yeast growth inh: -28.6; RAM network inh: 1.5; Yeast life ext: -0.2; SDO1 yeast rescue: -0.42

What do the screens show for `COc1ccc2cc(C#N)c(N3CCN(C(=O)c4ccccc4C)CC3)nc2c1`?
RAM network inh: 8.8*

How did Cn1cc(/C=C2\SC(=O)NC2=S)c2ccccc21 do in these assays?
RAM network inh: 10.1*

How did CC(=O)Oc1c(C(=O)c2nnc(C)o2)c(=O)n(C)c2ccccc12 do in these assays?
Yeast growth inh: 19.0; RAM network inh: 0.3; Yeast life ext: 54.3*; SDO1 yeast rescue: 0.75

Results for O=S(=O)(NCC(Nc1ccc(Cl)cc1)c1ccccc1)c1ccc(Cl)cc1 (stereo not drawn) ?
Yeast growth inh: -27.0; RAM network inh: 9.0*; Yeast life ext: -2.0; SDO1 yeast rescue: -1.71

How did CC(=O)Nc1nc(-c2ccc(Br)s2)cs1 do in these assays?
Yeast growth inh: -74.9; RAM network inh: 2.4; Yeast life ext: -8.2; SDO1 yeast rescue: -0.35

Results for CCOC(=O)C1CCN(c2ncnc3c2nnn3Cc2ccccc2Cl)CC1 ?
RAM network inh: 8.4*

How did CC(/C=C1\SC(=O)N(CCCC(=O)O)C1=O)=C\c1ccccc1 do in these assays?
Yeast growth inh: -17.6; RAM network inh: 1.4; Yeast life ext: 29.2*; SDO1 yeast rescue: 0.09

Results for CC(Oc1ccccc1)C(=O)OCC(=O)N1CC(=O)Nc2ccccc21 (stereo not drawn) ?
RAM network inh: 1.4

How did COC(=O)c1c(NC(C)=O)sc(Cc2ccccc2)c1C do in these assays?
Yeast growth inh: -26.6; RAM network inh: 5.9; Yeast life ext: -10.1; SDO1 yeast rescue: -1.61

What do the screens show for `N#CC(C#N)C(c1ccsc1)c1c(-c2ccccc2)[nH][nH]c1=O` (stereo not drawn)?
Yeast growth inh: -62.1; RAM network inh: 1.6; Yeast life ext: 40.4*; SDO1 yeast rescue: -0.25

Results for CCOc1ccc(-c2[nH]ncc2Oc2cccc(OC)c2)c(O)c1 ?
Yeast growth inh: 85.8*; RAM network inh: -1.0; Yeast life ext: -24.1; SDO1 yeast rescue: -2.65

How did O=C(NCc1ccc(F)cc1)c1nc(-c2cccs2)no1 do in these assays?
RAM network inh: 8.5*

How did CCCCCCCCC/C(=N\O)c1ccccn1 do in these assays?
Yeast growth inh: 99.6*; RAM network inh: -1.9; Yeast life ext: -28.4; SDO1 yeast rescue: -1.93

How did CCCOC(=O)c1ccc(Oc2cn[nH]c2-c2ccc(OCC)cc2O)cc1 do in these assays?
Yeast growth inh: 63.8*; RAM network inh: 2.8; Yeast life ext: -26.1; SDO1 yeast rescue: -1.86

Results for CCCn1c2ccccc2c2cc(C(=O)O)ccc21 ?
Yeast growth inh: 11.5; RAM network inh: 3.0; Yeast life ext: -10.0; SDO1 yeast rescue: 0.2

Results for Cc1c(N=Cc2cc(Br)cc(Br)c2O)cccc1C(=O)O ?
Yeast growth inh: 98.0*; RAM network inh: -2.4; Yeast life ext: -12.6; SDO1 yeast rescue: -0.64

How did Cc1cc(C)c2oc(C(=O)Nc3ccc(S(=O)(=O)N4CCCC(C)C4)cc3)cc(=O)c2c1 (stereo not drawn) do in these assays?
Yeast growth inh: -26.6; RAM network inh: 9.2*; Yeast life ext: -5.7; SDO1 yeast rescue: -0.92

What do the screens show for `O=C(Nc1ccc([N+](=O)[O-])cc1)Nc1ccc2[nH]c(=O)[nH]c2c1`?
RAM network inh: 4.0

Results for COC(C(=O)Nc1ccc(S(=O)(=O)Nc2ccc(F)cc2)cc1)c1ccccc1 (stereo not drawn) ?
Yeast growth inh: -42.6; RAM network inh: 2.3; Yeast life ext: 2.1; SDO1 yeast rescue: -0.57

What do the screens show for `O=C(c1ccccc1)c1ccc2nc(-c3ccc(NC(=O)c4ccccc4Br)cc3)[nH]c2c1`?
Yeast growth inh: -34.0; RAM network inh: 8.7*; Yeast life ext: -0.1; SDO1 yeast rescue: -1.2[6 µM]

What do the screens show for `O=C(CSc1nnc(COc2ccccc2)o1)N1CCOCC1`?
RAM network inh: 1.4

What do the screens show for `O=C(COc1ccccc1)NNC(=O)COc1ccc([N+](=O)[O-])cc1`?
RAM network inh: 2.2

How did Cc1cc(C)cc(N(CC(=O)NCc2ccc3c(c2)OCO3)C(=O)CCC(=O)Nc2ccccn2)c1 do in these assays?
Yeast growth inh: -24.9; RAM network inh: 4.1; Yeast life ext: -2.2; SDO1 yeast rescue: 0.97

How did CCOc1ccc(CN=C(N)N=C(N)N)cc1Cl do in these assays?
Yeast growth inh: -12.8; RAM network inh: 2.1; Yeast life ext: -2.1; SDO1 yeast rescue: 0.07

How did O=C(CN1c2ccccc2Sc2ccccc21)NNC(=S)Nc1ccc(Cl)cc1Cl do in these assays?
Yeast growth inh: -22.8; RAM network inh: 10.9*; Yeast life ext: 13.5; SDO1 yeast rescue: 2.48

What do the screens show for `CCOC(=O)c1sc(C)c2c(=O)n(CCc3ccccc3)nnc12`?
Yeast growth inh: -8.8; RAM network inh: -0.7; Yeast life ext: -21.4; SDO1 yeast rescue: -0.69

What do the screens show for `Cc1cc(C(=O)COc2ncnc3sccc23)c(C)n1C`?
Yeast growth inh: -63.1; RAM network inh: 1.6; Yeast life ext: 35.0*; SDO1 yeast rescue: -0.3

Results for O=C(/C=C/c1ccccc1[N+](=O)[O-])N1CCN(c2ccccc2F)CC1 ?
RAM network inh: 8.5*

What do the screens show for `COCCNC(=O)NC12CC3CC(CC(C3)C1)C2`?
RAM network inh: 0.5

Results for CN(C)C(CNS(=O)(=O)c1ccc(Cl)cc1)c1cccnc1 (stereo not drawn) ?
Yeast growth inh: -12.7; RAM network inh: 1.4; Yeast life ext: 3.9; SDO1 yeast rescue: 0.57

How did CCc1ccc(/C=C2\Oc3cc(OS(C)(=O)=O)ccc3C2=O)cc1 do in these assays?
Yeast growth inh: -71.5; RAM network inh: 8.5*; Yeast life ext: -2.9; SDO1 yeast rescue: -0.94

How did CCCOC(=O)CSc1nc(N)c(C#N)c(-c2ccco2)c1C#N do in these assays?
Yeast growth inh: -52.4; RAM network inh: 9.3*; SDO1 yeast rescue: -1.31

Results for CCSc1ccccc1C(=O)N1CCCC1 ?
Yeast growth inh: -14.3; RAM network inh: -0.3; Yeast life ext: -11.5; SDO1 yeast rescue: -0.11

How did Cc1ccccc1NC(=O)c1ccc(N/N=C/c2ccccc2O)c([N+](=O)[O-])c1 do in these assays?
Yeast growth inh: -36.6; RAM network inh: 8.7*; Yeast life ext: -1.9; SDO1 yeast rescue: -1.44

How did Cc1cc(C)nc(NS(=O)(=O)c2ccc(NC(=O)C3(c4ccc([N+](=O)[O-])cc4)CCCC3)cc2)n1 do in these assays?
Yeast growth inh: -13.9; RAM network inh: 1.0; Yeast life ext: 2.3; SDO1 yeast rescue: 0.65
